Test results published in ChEMBL document CHEMBL4354843, “Structure-Based Design of a Potent and Selective Covalent Inhibitor for SRC Kinase That Targets a P-Loop Cysteine” (J Med Chem, 2020).
Calls of active or inactive are those of the source. The calls are words filed in the database; no cut-off is given here.

Experiments:
[1] = target: Aurora kinase A (Homo sapiens) (UniProt O14965); assay: Binding affinity to wild-type human partial length AURKA (E122 to K401 residues) expressed in mammalian expression system assessed as residual binding level at 1 uM by Kinomescan method relative to control
[2] = target: Mitogen-activated protein kinase 3 (Homo sapiens) (UniProt P27361); assay: Binding affinity to wild-type human full length ERK1 (M1 to P379 residues) expressed in bacterial expression system assessed as residual binding level at 1 uM by Kinomescan method relative to control
Method in brief: (§1)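 Active-site-directed KinomeScan competition binding panel covering 468 kinases, compound tested at 1 μM. Each readout is the kinase signal remaining with compound, expressed as a percentage of the DMSO control. […]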

[3] = target: Muscle, skeletal receptor tyrosine-protein kinase (Homo sapiens) (UniProt O15146); assay: Binding affinity to wild-type human partial length MUSK (M553 to V869 residues) expressed in bacterial expression system assessed as residual binding level at 1 uM by Kinomescan method relative to control
[4] = target: Casein kinase I isoform delta (Homo sapiens) (UniProt P48730); assay: Binding affinity to wild-type human full length CSNK1D (M1 to K409 residues) expressed in bacterial expression system assessed as residual binding level at 1 uM by Kinomescan method relative to control; method in brief: as §1
[5] = target: Ankyrin repeat and protein kinase domain-containing protein 1 (Homo sapiens) (UniProt Q8NFD2); assay: Binding affinity to wild-type human partial length ANKK1 (M1 to A305 residues) expressed in mammalian expression system assessed as residual binding level at 1 uM by Kinomescan method relative to control
Sequence of Ankyrin repeat and protein kinase domain-containing protein 1 (Homo sapiens) (Q8NFD2 whole entry, the tested form may be a part): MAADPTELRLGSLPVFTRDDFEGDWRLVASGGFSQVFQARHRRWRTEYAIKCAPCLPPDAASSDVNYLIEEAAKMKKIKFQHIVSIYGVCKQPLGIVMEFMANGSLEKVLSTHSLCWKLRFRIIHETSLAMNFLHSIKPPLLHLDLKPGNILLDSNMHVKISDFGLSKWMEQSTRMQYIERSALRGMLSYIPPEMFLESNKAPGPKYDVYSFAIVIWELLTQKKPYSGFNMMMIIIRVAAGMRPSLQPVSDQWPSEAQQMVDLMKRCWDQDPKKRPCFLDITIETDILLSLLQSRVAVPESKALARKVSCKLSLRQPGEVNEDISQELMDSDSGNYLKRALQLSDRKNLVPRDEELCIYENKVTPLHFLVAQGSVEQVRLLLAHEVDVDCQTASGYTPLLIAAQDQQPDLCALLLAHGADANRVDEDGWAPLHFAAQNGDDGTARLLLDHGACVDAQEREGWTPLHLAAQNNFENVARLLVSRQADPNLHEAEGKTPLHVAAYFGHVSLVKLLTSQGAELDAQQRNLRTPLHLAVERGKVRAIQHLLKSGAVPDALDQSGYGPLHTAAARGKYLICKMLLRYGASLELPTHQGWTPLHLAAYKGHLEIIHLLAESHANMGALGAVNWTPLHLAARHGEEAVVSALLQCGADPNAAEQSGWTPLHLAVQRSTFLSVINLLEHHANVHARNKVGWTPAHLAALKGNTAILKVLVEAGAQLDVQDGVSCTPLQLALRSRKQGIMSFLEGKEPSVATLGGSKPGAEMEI
Method in brief: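 KinomeScan, an active site-directed competition binding panel of 468 kinases. The test compound was at 1 μM. The readout is remaining kinase binding as a percentage of the DMSO control. Scores above 35% were treated as weak binding and not listed.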

[6] = target: Phosphatidylinositol 4-kinase beta (Homo sapiens) (UniProt Q9UBF8); assay: Binding affinity to wild-type human full length PIK4CB (M1 to M828 residues) expressed in mammalian expression system assessed as residual binding level at 1 uM by Kinomescan method relative to control
Method in brief: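 Active-site-directed competition binding panel (KinomeScan) covering 468 kinases. Test agent was screened at 1 μM. The read-out is the remaining kinase signal expressed relative to a DMSO control. Scores above 35%, taken as weak binding, were not reported.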

[7] = target: Serine/threonine-protein kinase WNK1 (Homo sapiens) (UniProt Q9H4A3); assay: Binding affinity to wild-type human partial length WNK1 (Q194 to A490 residues) expressed in mammalian expression system assessed as residual binding level at 1 uM by Kinomescan method relative to control
[8] = target: Phosphatidylinositol 3-kinase C2 domain-containing subunit gamma (Homo sapiens) (UniProt O75747); assay: Binding affinity to wild-type human partial length PIK3C2G (M1 to I1446 residues) expressed in mammalian expression system assessed as residual binding level at 1 uM by Kinomescan method relative to control
[9] = test system: Fibroblast growth factor receptor 3 (Homo sapiens), P22607 [G697C]; assay: Binding affinity to human partial length FGFR3 G697C mutant (R442 to S771 residues) expressed in bacterial expression system assessed as residual binding level at 1 uM by Kinomescan method relative to control
Method in brief: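 KinomeScan active site-directed competition binding panel (468 kinases), compound tested at 1 μM. Result expressed as remaining kinase signal versus DMSO control (percent of control).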

[10] = target: Ribosomal protein S6 kinase alpha-1 (Homo sapiens) (UniProt Q15418); assay: Binding affinity to wild-type human partial length N-terminal RSK1 Kinase domain 1 (M1 to E388 residues) expressed in bacterial expression system assessed as residual binding level at 1 uM by Kinomescan method relative to control
Sequence of Ribosomal protein S6 kinase alpha-1 (Homo sapiens) (Q15418 whole entry, the tested form may be a part): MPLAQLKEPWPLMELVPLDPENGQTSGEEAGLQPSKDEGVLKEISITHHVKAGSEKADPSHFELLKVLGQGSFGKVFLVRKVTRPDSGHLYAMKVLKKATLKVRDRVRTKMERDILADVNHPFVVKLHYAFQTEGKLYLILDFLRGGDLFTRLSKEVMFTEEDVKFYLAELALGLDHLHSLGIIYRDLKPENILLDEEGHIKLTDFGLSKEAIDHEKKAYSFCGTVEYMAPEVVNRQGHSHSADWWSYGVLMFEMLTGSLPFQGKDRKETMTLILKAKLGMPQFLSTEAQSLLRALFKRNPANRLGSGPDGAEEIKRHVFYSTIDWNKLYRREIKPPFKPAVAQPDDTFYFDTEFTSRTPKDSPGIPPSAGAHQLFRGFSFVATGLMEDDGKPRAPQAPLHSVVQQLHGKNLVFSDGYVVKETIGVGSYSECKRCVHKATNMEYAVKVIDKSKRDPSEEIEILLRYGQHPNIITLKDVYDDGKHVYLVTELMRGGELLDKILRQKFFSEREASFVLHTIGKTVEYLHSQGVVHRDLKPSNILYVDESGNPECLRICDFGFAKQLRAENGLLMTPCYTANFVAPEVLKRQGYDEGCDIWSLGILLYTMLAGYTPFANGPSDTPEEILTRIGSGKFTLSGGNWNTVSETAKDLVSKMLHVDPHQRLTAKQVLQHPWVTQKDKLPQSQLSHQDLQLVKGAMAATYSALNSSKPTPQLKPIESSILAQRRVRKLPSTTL

[11] = target: Serine/threonine-protein kinase MRCK beta (Homo sapiens) (UniProt Q9Y5S2); assay: Binding affinity to wild-type human partial length MRCKB (L56 to S417 residues) expressed in bacterial expression system assessed as residual binding level at 1 uM by Kinomescan method relative to control
Sequence of Serine/threonine-protein kinase MRCK beta (Homo sapiens) (Q9Y5S2 whole entry, the tested form may be a part): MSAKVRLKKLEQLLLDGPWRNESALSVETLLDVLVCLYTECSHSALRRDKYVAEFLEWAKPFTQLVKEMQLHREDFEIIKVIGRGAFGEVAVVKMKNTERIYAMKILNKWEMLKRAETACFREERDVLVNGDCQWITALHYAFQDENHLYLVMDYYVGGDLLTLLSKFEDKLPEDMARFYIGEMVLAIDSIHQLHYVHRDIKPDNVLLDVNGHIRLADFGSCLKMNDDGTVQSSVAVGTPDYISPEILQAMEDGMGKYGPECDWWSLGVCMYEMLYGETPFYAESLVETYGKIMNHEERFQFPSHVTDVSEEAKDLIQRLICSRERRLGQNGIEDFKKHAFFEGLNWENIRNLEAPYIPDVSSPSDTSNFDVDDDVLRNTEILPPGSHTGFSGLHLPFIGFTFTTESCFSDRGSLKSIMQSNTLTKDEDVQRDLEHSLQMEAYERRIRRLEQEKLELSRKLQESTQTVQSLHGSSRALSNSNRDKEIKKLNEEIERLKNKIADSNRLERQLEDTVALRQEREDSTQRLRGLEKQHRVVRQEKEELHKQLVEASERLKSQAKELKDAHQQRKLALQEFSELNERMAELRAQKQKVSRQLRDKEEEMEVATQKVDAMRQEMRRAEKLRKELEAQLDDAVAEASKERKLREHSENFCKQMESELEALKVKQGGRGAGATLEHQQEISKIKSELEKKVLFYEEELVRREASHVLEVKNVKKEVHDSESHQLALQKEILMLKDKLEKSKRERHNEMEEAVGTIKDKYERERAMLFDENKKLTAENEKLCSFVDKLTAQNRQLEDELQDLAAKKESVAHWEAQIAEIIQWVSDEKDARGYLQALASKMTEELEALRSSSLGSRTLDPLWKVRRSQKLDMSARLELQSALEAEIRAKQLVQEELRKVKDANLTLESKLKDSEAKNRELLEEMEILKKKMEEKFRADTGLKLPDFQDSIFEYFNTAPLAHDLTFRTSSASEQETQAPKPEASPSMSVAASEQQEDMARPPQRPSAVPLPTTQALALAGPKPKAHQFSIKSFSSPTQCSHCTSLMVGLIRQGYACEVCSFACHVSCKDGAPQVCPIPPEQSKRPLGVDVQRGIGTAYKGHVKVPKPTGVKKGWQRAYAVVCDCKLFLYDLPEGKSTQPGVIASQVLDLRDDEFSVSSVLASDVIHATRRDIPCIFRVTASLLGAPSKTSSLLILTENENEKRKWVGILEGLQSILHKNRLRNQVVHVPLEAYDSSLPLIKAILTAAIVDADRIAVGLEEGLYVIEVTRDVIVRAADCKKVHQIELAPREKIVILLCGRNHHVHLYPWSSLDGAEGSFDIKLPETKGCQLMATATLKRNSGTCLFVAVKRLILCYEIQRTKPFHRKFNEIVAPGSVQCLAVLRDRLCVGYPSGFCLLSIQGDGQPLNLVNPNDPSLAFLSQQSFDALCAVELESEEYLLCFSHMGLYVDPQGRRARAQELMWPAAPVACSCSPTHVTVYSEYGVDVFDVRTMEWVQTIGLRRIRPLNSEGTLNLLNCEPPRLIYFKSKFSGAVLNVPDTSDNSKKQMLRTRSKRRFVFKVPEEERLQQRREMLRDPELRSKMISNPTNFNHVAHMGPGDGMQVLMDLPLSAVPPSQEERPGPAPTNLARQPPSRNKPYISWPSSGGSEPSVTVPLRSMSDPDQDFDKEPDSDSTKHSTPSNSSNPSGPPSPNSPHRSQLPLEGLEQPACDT

[12] = target: Mitogen-activated protein kinase; ERK1/ERK2 (Homo sapiens) (UniProt P27361+P28482); assay: Inhibition of ERK1/2 in human HCC827 cells assessed as blocking of ERK1/2 pulldown at 1 uM in presence of TL13-68 incubated for 2 hrs by Western blot analysis; type: cell-based
Method in brief: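 H1975 or HCC827 cells treated with 1 μM compound or DMSO for 2 h, rinsed twice in cold PBS, and lysed in M-PER with protease/phosphatase inhibitors. Lysate rocked overnight at 4 °C with 1 μM TL13-68, then streptavidin pulldown with five cold washes. Bound kinases detected by Western blot. Two independent experiments.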

[13] = target: Ribosomal protein S6 kinase alpha-4 (Homo sapiens) (UniProt O75676); assay: Binding affinity to wild-type human partial length N-terminal RPS6KA4 kinase domain 1 expressed in bacterial expression system assessed as residual binding level at 1 uM by Kinomescan method relative to control
[14] = target: Protein-tyrosine kinase 6 (Homo sapiens) (UniProt Q13882); assay: Binding affinity to wild-type human partial length BRK (L166 to T451 residues) expressed in bacterial expression system assessed as residual binding level at 1 uM by Kinomescan method relative to control
[15] = target: Ephrin type-A receptor 4 (Homo sapiens) (UniProt P54764); assay: Binding affinity to wild-type human partial length EPHA4 (T601 to R897 residues) expressed in bacterial expression system assessed as residual binding level at 1 uM by Kinomescan method relative to control
Sequence of Ephrin type-A receptor 4 (Homo sapiens) (P54764 whole entry, the tested form may be a part): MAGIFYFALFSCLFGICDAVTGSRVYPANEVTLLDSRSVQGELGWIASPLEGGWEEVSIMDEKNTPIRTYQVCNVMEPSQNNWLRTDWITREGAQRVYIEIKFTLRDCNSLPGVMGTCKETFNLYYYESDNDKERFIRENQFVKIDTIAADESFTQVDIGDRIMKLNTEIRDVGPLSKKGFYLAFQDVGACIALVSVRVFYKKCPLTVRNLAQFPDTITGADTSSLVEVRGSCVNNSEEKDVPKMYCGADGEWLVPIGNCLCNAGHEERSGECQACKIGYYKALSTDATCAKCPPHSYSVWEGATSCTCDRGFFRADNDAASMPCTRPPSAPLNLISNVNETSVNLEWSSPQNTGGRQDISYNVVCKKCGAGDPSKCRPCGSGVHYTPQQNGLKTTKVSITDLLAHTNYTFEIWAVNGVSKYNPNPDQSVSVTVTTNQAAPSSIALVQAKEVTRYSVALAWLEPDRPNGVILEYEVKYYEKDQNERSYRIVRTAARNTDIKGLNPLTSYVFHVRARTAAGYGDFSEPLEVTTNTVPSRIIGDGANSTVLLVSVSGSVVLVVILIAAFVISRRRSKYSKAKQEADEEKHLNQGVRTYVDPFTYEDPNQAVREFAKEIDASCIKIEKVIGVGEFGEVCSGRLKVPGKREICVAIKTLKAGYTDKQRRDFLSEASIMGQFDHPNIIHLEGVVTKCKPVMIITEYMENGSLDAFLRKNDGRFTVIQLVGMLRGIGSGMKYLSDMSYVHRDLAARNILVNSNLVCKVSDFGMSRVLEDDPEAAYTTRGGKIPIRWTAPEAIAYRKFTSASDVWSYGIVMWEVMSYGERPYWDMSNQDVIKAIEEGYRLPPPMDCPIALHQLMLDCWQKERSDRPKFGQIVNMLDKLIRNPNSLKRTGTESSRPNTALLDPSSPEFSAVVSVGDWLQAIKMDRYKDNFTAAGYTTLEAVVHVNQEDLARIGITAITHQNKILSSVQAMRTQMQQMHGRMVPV
Method in brief: (§2)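 Active-site-directed competition binding panel of 468 kinases (KinomeScan), compound at 1 μM. The read-out is kinase remaining bound, given as a percentage of the DMSO control. […]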

[16] = target: Beta-adrenergic receptor kinase 1 (Homo sapiens) (UniProt P25098); assay: Binding affinity to wild-type human full length GRK2 (M1 to L689 residues) expressed in mammalian expression system assessed as residual binding level at 1 uM by Kinomescan method relative to control; method in brief: as §1
[17] = test system: Tyrosine-protein kinase ABL1 (Homo sapiens), P00519 [M351T]; assay: Binding affinity to human phosphorylated ABL1 M351T mutant (S229 to K512 residues) expressed in mammalian expression system assessed as residual binding level at 1 uM by Kinomescan method relative to control; method in brief: as §1
[18] = target: RAC-gamma serine/threonine-protein kinase (Homo sapiens) (UniProt Q9Y243); assay: Binding affinity to wild-type human partial length AKT3 expressed in bacterial expression system assessed as residual binding level at 1 uM by Kinomescan method relative to control
[19] = target: Serine/threonine-protein kinase PLK1 (Homo sapiens) (UniProt P53350); assay: Binding affinity to wild-type human partial length PLK1 (A33 to F325 residues) expressed in mammalian expression system assessed as residual binding level at 1 uM by Kinomescan method relative to control
[20] = target: Serine/threonine-protein kinase MARK1 (Homo sapiens) (UniProt Q9P0L2); assay: Binding affinity to wild-type human partial length MARK1 (Q30 to T341 residues) expressed in bacterial expression system assessed as residual binding level at 1 uM by Kinomescan method relative to control; method in brief: as §2
Sequence of Serine/threonine-protein kinase MARK1 (Homo sapiens) (Q9P0L2 whole entry, looked up, the tested form may be a part): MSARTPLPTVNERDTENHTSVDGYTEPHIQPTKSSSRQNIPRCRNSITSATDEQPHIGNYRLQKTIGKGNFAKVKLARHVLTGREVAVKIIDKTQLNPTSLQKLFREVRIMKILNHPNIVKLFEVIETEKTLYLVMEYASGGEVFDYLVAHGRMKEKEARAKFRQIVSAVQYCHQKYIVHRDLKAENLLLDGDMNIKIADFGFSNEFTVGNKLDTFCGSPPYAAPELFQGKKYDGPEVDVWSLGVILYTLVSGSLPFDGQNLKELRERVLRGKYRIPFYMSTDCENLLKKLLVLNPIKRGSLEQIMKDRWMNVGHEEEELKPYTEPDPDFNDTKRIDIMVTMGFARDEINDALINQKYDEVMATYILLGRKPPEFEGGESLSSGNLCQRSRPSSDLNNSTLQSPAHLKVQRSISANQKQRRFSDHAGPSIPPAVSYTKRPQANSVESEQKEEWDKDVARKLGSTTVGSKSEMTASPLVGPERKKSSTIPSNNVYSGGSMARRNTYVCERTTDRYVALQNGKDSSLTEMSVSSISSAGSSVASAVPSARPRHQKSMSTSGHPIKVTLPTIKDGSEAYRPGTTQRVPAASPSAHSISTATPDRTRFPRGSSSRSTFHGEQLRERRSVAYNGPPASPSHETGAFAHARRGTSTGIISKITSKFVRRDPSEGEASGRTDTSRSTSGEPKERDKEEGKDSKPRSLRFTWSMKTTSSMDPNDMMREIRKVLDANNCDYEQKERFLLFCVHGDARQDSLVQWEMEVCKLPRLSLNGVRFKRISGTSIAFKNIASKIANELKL

C=CC(=O)Nc1ccccc1Nc1nc(Nc2ccc(N3CCN(C)CC3)cc2)ncc1C(=O)Nc1c(C)cccc1Cl
Activity [1]: 100% | Activity [2]: 100% | Activity [3]: 100% | Activity [4]: 100% | Activity [5]: 98% | Activity [6]: 91% | Activity [7]: 100% | Activity [8]: 100% | Activity [9]: 100% | Activity [10]: 100% | Activity [11]: 100% | inhibition [12]: inactive | Activity [13]: 100% | Activity [14]: 100% | Activity [15]: 75% | Activity [16]: 85% | Activity [17]: 0.8% | Activity [18]: 100% | Activity [19]: 100% | Activity [20]: 99%
